HCV NS3 hel inh: inhibitors of Hepatitis C virus NS3 helicase. inhibition, % at 10.9 µM. AID 1800. 0.56% of 290,000 active. NS3 helicase DNA unwinding, Cy5 molecular beacon fluorescence;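 active = inhibition above the mean of all tested compounds plus 3 SD, set per campaign, cut at about 35% in these data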;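 note: 0% = DMSO wells and 100% = thioflavine S control wells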
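Control set: DMSO versus 110 µM thioflavine S; Material: NS3 helicase fragment of HCV; Measured by: Cy5 fluorescence at 0 and 60 min, beacon hairpin quenching; Read-out basis: percent inhibition from t60/t0 fluorescence ratio; Times: reaction time 60 min, 25 °C; Repeats: single replicate; Compound dosing: single dose, 10.9 µM nominal final, DMSO 0.8% final.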
VIM-2 inh: blocks Pseudomonas aeruginosa VIM-2 metallo-beta-lactamase; AID 1527; inhibition, % at 5.6 µM; 0.89% of 290,000 active; purified VIM-2, nitrocefin hydrolysis, epi-absorbance fluorescence;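 active = inhibition above the mean of all tested compounds plus 3 SD, cutoff set per screening run, cut at about 7.5% in these data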;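 note: red hydrolysis product quenches plate fluorescence so inhibitors raise well fluorescence; 0% = enzyme with DMSO and 100% = DMSO without enzyme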
DNA FID counter-1: displaces DNA intercalator in HCV helicase counter-screen; inhibition, % at 7.9 µM; DNA fluorescent intercalator displacement, fluorescence; 0.17% of 290,000 active;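 note: 0% = vehicle and 100% = reference compound; higher means more ethidium bromide displaced from hairpin DNA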
IMP-1 inh: blocks Pseudomonas aeruginosa IMP-1 metallo-beta-lactamase | purified IMP-1, nitrocefin hydrolysis, epi-absorbance fluorescence | inhibition, % at 5.6 µM | 0.45% of 290,000 active | AID 1556;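 active = inhibition above the mean plus 3 SD of all compounds in the same screening run, cut at about 4.5% in these data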;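 note: 0% = IMP-1 with DMSO and 100% = DMSO wells lacking enzyme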
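system = purified recombinant IMP-1 beta-lactamase | amount = 0.2 nM IMP-1, as dispensed | medium = HEPES buffer pH 7.1 with ZnSO4 and Brij 35 | times = 25 °C, 15 min preincubation, 25 min reaction | detection = plate fluorescence quenching by hydrolysis product, ex 480/em 530 nm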
VIM-2 confirm: VIM-2 inhibition, confirmation assay; shares compounds with IMP-1 inh; purified VIM-2 enzyme, nitrocefin absorbance; inhibition, % at 5.6 µM; 73% of 200 active; AID 1860; in the data active = inhibition above about 8%;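 note: 0% = enzyme with vehicle and 100% = no enzyme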
TEM-1 inh 2: blocks E. coli TEM-1 beta-lactamase, VIM-2 IMP-1 counter-screen; shares compounds with IMP-1 inh; nitrocefin absorbance inhibition; inhibition, % at 5.6 µM; 50% of 200 active; in the data active = inhibition above about 0.66%
Target sequence (P62593 whole entry, looked up): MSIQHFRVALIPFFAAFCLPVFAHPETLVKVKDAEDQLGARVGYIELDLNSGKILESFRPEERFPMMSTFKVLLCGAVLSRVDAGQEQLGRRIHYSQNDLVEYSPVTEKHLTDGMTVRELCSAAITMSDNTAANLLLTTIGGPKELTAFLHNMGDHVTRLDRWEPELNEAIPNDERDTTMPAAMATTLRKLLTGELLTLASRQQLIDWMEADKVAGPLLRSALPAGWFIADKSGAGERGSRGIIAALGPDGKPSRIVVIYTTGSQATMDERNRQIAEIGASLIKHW
IMP-1 inh conf: confirmation of P. aeruginosa IMP-1 metallo-beta-lactamase inhibitors. inhibition, % at 5.6 µM. AID 2189. 60% of 200 active. purified IMP-1 enzyme, absorbance substrate hydrolysis. shares compounds with IMP-1 inh; in the data active = inhibition above about 4.9%;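 note: 0% = enzyme with vehicle and 100% = vehicle without enzyme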
NS3 hel confirm: confirmation of Hepatitis C virus NS3 helicase inhibitors; 31% of 1,600 active; inhibition, % at 10.9 µM; shares compounds with HCV NS3 hel inh; NS3 helicase DNA unwinding, Cy5 molecular beacon fluorescence;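 active = inhibition above the mean of all tested compounds plus 3 SD, cutoff set per campaign, cut at about 36% in these data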
DNA FID counter-2: intercalator displacement, NS3 helicase counter-screen. shares compounds with HCV NS3 hel inh. DNA fluorescent intercalator displacement, fluorescence. inhibition, % at 7.9 µM. 4% of 1,600 active;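 note: 0% = vehicle and 100% = reference compound; higher means more displacement of ethidium bromide from the DNA hairpin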
FID counter DR: displaces fluorescent intercalator from DNA, HCV helicase counter-screen | IC50, µM | shares compounds with HCV NS3 hel inh | AID 2172 | 120 tested, under 10 active | fluorescent intercalator displacement from DNA, fluorescence; call rule not given here
* marks the source's active call; other numbers are inactive results. Sampled rows, rich in hits. Any-hit rate of the full collection: about 1.9%. Cut-off read from the data, not from the text of the source, unless noted: active = inhibition above about 37%; inactive = the rest.

For CN1CCS/C1=C/C=C1\SC(=S)N(CC(=O)O)C1=O the results were HCV NS3 hel inh 4, VIM-2 inh 9.6*, DNA FID counter-1 -2, IMP-1 inh 6.8*, VIM-2 confirm 8, TEM-1 inh 2 -7 and IMP-1 inh conf 2.
Oc1c(Br)cc(Br)c(/C=N/n2c(-c3ccccc3)n[nH]c2=S)c1Br was read as HCV NS3 hel inh 39*, VIM-2 inh -1, DNA FID counter-1 -12, IMP-1 inh 0, NS3 hel confirm 69* and DNA FID counter-2 13.
For N#Cc1ccc(COC(=O)c2ccc3c(c2)OCO3)cc1 the results were HCV NS3 hel inh 1, VIM-2 inh -3, DNA FID counter-1 -15 and IMP-1 inh -3.
For COc1ccc(CCC(=O)Nc2sc(C(=O)N(C)C)c(C)c2C#N)cc1 the results were HCV NS3 hel inh 6, VIM-2 inh -4, DNA FID counter-1 -23 and IMP-1 inh -1.
Screening O=C(C[n+]1ccccc1)N/N=C/c1cccs1 returned HCV NS3 hel inh 6, VIM-2 inh -3, DNA FID counter-1 1 and IMP-1 inh -2.
Screening C=CCn1c(=NC(=O)c2cc(-c3cccs3)nc3ccccc23)sc2cc(S(N)(=O)=O)ccc21 returned HCV NS3 hel inh 14, VIM-2 inh -3, DNA FID counter-1 -12 and IMP-1 inh 0.
For CCCCN(C)C(=O)c1ccc2c(c1)S(=O)(=O)c1ccccc1C2=O the results were HCV NS3 hel inh 8, VIM-2 inh 0, DNA FID counter-1 -21 and IMP-1 inh -3.
For O=C(NNC(=O)c1cc2ccccc2cc1O)Nc1ccccc1F the results were HCV NS3 hel inh 46*, VIM-2 inh -2, DNA FID counter-1 -9, IMP-1 inh -4, NS3 hel confirm -8 and DNA FID counter-2 -4.
Screening CCN(CC)C(=O)c1[nH]cnc1C(=O)N[C@@H](CC(C)C)C(=O)OCc1ccccc1 returned HCV NS3 hel inh 0, VIM-2 inh -2, DNA FID counter-1 -35 and IMP-1 inh -2.
For COc1ccc(C(=O)NNC(=O)CSc2nnc(C)n2C)cc1 the results were HCV NS3 hel inh -1, VIM-2 inh -5, DNA FID counter-1 6 and IMP-1 inh -2.
`COc1cccc(CN(C(=O)Cn2nnc(-c3ccccc3F)n2)C(C(=O)NC(C)(C)C)c2ccncc2)c1` (configuration not stated) gave HCV NS3 hel inh 4, VIM-2 inh -2, DNA FID counter-1 -24 and IMP-1 inh -2.
`CC(C)C1Nc2c(O)cc(Cl)c([N+](=O)[O-])c2C2C=CCC21` (configuration not stated) gave HCV NS3 hel inh 37*, VIM-2 inh -1, DNA FID counter-1 -5, IMP-1 inh -3, NS3 hel confirm 58* and DNA FID counter-2 11.
For N#CC1=C(N)Oc2c(O)cc3ccccc3c2C1c1ccsc1 (configuration not stated) the results were HCV NS3 hel inh 38*, VIM-2 inh 8.1*, DNA FID counter-1 -17, IMP-1 inh 4.6*, VIM-2 confirm 0, TEM-1 inh 2 -5, IMP-1 inh conf -3, NS3 hel confirm -10 and DNA FID counter-2 19.
COc1ccc(-n2c(Cc3cccn3C)nnc2SCC(=O)NCc2ccccc2Cl)cc1 was read as HCV NS3 hel inh 47*, VIM-2 inh -1, DNA FID counter-1 -42, IMP-1 inh -2, NS3 hel confirm -12 and DNA FID counter-2 -28.
CC(C)(C)Nc1nc(Cl)nc(N(C#N)CN2C(=O)c3ccccc3S2(=O)=O)n1 was read as HCV NS3 hel inh -10, VIM-2 inh 12*, DNA FID counter-1 -5, IMP-1 inh 11*, VIM-2 confirm 1, TEM-1 inh 2 -3 and IMP-1 inh conf -2.
`COc1ccccc1-n1c(SCC(=O)OC(C)C)nc2cccnc21` gave HCV NS3 hel inh 4, VIM-2 inh 16*, DNA FID counter-1 -12, IMP-1 inh 38*, VIM-2 confirm 0, TEM-1 inh 2 -2 and IMP-1 inh conf -1.
For COCCNC(=O)CN(C(=O)Cn1nnc2ccccc21)c1cccc(C)c1C the results were HCV NS3 hel inh -10, VIM-2 inh -4, DNA FID counter-1 -17 and IMP-1 inh -1.
For CCCC[C@H]1COCCS(=O)(=O)N1Cc1cccc([N+](=O)[O-])c1 the results were HCV NS3 hel inh -4, VIM-2 inh -2, DNA FID counter-1 -10 and IMP-1 inh -4.
Screening c1ccc(Nc2ccccc2Nc2ccccn2)nc1 returned HCV NS3 hel inh 11, VIM-2 inh 32*, DNA FID counter-1 -1, IMP-1 inh 50*, VIM-2 confirm 3, TEM-1 inh 2 1.1* and IMP-1 inh conf 1.
Screening O=c1ccc2c(-c3ccccc3)c3ccc(O)cc3oc-2c1 returned HCV NS3 hel inh 73*, VIM-2 inh 81*, DNA FID counter-1 -18, IMP-1 inh 84*, VIM-2 confirm 101*, TEM-1 inh 2 152*, IMP-1 inh conf 96*, NS3 hel confirm 68*, DNA FID counter-2 -11 and FID counter DR >79.
For CCCc1cc(=O)[nH]c(SCC(=O)NN(c2ccccc2)c2ccccc2)n1 the results were HCV NS3 hel inh 16, VIM-2 inh -1, DNA FID counter-1 -33 and IMP-1 inh -1.
Screening CCC(NC(=O)CCc1nnc(-c2cc(C)on2)o1)C12CC3CC(CC(C3)C1)C2 (configuration not stated) returned HCV NS3 hel inh -6, VIM-2 inh -2, DNA FID counter-1 -36 and IMP-1 inh -5.
Screening N#CC(C#N)=C1C=C2C=C(N3CCCCC3)CCC2CC1 (configuration not stated) returned HCV NS3 hel inh -4, VIM-2 inh 48*, DNA FID counter-1 -5, IMP-1 inh 58*, VIM-2 confirm 62*, TEM-1 inh 2 87* and IMP-1 inh conf 58*.
For CC1CC(=O)c2c(cc3c(-c4c(O)cc(O)c5c(O)c6c(cc45)OC(C)CC6=O)c(O)cc(O)c3c2O)O1 (configuration not stated) the results were HCV NS3 hel inh 98*, VIM-2 inh -3, DNA FID counter-1 28, IMP-1 inh -1, NS3 hel confirm 123* and DNA FID counter-2 72*.
For Oc1sc(C=Nc2ccccc2)c2ccccc12 the results were HCV NS3 hel inh 3, VIM-2 inh 17*, DNA FID counter-1 0, IMP-1 inh 15*, VIM-2 confirm 23*, TEM-1 inh 2 0 and IMP-1 inh conf 4.
Screening CCN1CCN(C(=O)c2cc(COc3ccc(C(C)=O)cc3OC)on2)CC1 returned HCV NS3 hel inh 2, VIM-2 inh -1, DNA FID counter-1 -13 and IMP-1 inh -3.

Screening results: PubChem BioAssay, The Scripps Research Institute Molecular Screening Center
